Data on 3 compounds can be found in ChEMBL document CHEMBL4014306, “Pyrazolopyrimidines as Potent Stimulators for Transient Receptor Potential Canonical 3/6/7 Channels” (J Med Chem, 2017).

The inhibition is the change of the read-out against control, counted positive when it falls. By pEC50 is commonly meant the EC50 on a negative log10 scale, so that one unit is a factor of ten.

The structures appear in SMILES notation. pEC50: −log10 of the molar value. Calls of active or inactive are those of the source. The calls are words filed in the database; no cut-off is given here.

Holding throughout (format): cell-based
Experiment [1] addresses T1, Short transient receptor potential channel 7 (Homo sapiens) (UniProt Q9HCX4).
T1 sequence (whole entry): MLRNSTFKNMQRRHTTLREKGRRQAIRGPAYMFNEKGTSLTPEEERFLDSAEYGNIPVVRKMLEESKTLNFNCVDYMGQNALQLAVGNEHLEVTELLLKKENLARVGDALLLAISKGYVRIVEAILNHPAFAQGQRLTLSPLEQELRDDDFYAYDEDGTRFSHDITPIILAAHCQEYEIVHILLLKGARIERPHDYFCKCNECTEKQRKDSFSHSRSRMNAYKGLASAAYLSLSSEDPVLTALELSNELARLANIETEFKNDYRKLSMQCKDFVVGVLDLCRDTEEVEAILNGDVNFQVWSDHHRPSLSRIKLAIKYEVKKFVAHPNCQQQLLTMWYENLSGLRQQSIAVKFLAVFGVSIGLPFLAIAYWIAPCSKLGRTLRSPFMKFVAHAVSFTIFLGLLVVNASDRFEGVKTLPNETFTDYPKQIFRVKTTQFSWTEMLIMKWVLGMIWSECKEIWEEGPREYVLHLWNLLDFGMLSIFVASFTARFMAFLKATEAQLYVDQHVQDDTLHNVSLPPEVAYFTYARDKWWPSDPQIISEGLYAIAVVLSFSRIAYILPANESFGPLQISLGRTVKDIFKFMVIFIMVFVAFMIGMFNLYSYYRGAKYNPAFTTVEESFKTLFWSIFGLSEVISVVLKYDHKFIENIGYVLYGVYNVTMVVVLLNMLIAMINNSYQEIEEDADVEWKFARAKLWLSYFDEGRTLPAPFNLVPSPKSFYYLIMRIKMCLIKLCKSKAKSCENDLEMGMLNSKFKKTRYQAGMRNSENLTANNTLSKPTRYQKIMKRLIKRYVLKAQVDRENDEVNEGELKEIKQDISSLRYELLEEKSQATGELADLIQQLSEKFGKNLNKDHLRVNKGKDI
Briefly: Antagonist activity at human TRPC7 receptor expressed in HEK293 cells assessed as channel desensitization up to 30 uM in presence of 0.1 mM Ca2+ by whole cell patch-clamp method. The gist of the method: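 Whole-cell clamp of TRPC6/M5 or TRPC7 HEK293 cells with 0.1 mM Ca2+ bath and 400 nM free Ca2+ pipette. Ramps +100 to −100 mV every 1 s. Increasing concentrations given consecutively by perfusion (TRPC6 highest 20–100 μM; TRPC7 up to 30 μM). Currents at positive and negative potentials followed for desensitization.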
On the technique in general: The patch-clamp technique gives a direct electrical read-out from membranes.

For experiment [2], the target named is T2, Short transient receptor potential channel 7 (Homo sapiens, UniProt Q9HCX4).
T2 sequence (Q9HCX4 whole entry): T1 sequence (whole entry)
Briefly: (§1) Agonist activity at human TRPC7 receptor expressed in HEK293 cells assessed as induction of channel current in presence of 0.1 mM Ca2+ by whole cell patch-clamp method. The gist of the method:
(§2)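 Whole-cell voltage clamp on doxycycline-induced stable HEK293 TRPC7 cells. Pipette (mM): 110 CsCl, 10 HEPES, 10 BAPTA, 1 MgCl2, 4.77 CaCl2 (400 nM free Ca2+), pH 7.2. Bath has 0.1 mM CaCl2, and compound is perfused in bath at increasing concentrations. Ramps run from +100 to −100 mV (100 ms) every 1 s from a 0 mV hold.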

Experiment [3] concerns the target T1, Short transient receptor potential channel 7 (Homo sapiens). Described as §1. The gist of the method: as §2
In experiment [4] the target is T3, Short transient receptor potential channel 4 (Mus musculus) (UniProt Q9QUQ5).
T3 sequence (whole entry): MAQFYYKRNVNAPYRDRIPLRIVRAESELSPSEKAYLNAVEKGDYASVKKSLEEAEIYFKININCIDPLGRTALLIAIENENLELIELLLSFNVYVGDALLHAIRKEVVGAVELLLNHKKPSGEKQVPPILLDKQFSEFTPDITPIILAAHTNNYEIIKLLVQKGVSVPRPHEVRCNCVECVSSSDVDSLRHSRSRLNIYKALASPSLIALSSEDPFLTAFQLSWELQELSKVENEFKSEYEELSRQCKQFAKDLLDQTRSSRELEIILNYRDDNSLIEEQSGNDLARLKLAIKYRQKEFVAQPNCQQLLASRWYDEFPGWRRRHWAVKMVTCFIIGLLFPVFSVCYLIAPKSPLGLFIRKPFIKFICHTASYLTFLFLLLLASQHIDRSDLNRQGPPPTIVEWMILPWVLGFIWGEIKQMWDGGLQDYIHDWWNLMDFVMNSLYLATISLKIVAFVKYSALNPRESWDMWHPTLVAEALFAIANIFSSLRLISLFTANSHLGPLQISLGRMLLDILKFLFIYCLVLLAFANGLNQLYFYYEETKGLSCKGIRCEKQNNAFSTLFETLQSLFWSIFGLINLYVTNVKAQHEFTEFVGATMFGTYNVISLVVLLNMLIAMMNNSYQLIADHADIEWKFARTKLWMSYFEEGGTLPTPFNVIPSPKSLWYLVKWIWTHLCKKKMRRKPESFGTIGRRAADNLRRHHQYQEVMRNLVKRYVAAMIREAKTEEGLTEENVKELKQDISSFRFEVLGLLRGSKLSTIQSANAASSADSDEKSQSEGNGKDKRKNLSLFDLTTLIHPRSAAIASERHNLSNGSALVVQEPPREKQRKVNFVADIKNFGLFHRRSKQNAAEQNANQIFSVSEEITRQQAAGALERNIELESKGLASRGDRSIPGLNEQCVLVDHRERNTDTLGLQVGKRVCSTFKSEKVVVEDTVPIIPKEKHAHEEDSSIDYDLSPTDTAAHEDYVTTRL
Briefly: Inhibition of mouse TRPC4beta expressed in HEK293 cells co-expressing MOR assessed as decrease in DAMGO-evoked membrane depolarization at 22 uM preincubated for 2 mins followed by DAMGO addition measured for 2.5 mins by FLIPR membrane potential dye-based fluorescence assay relative to control. The gist of the method: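 Same TRP panel as for the stimulation tests, with FMP dye for TRPC4 and M5 and Fluo8-AM for TRPA1, V1 and M8. Compound applied for 2 min before the channel agonist (TRPC4: 1 μM DAMGO). Inhibition of the agonist response measured on a FlexStation at 32 °C.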

`CCOC(=O)N1CCC(c2cc(O)n3nc(C)c(-c4ccc(F)cc4)c3n2)CC1`: the inhibition result in experiment [1] was “Active”. Further, in experiment [2], the pEC50 was 5.95. In addition, in experiment [3], the Activity result was “Dose-dependent effect”.

With `Cc1nn2c(O)cc(C3CCN(C(=O)OCc4ccccc4)CC3)nc2c1-c1ccc(F)cc1`, the inhibition in experiment [4] worked out at 13%.

Turning to `CCOC(=O)N1CCC(c2cc(O)n3nc(C)c(-c4ccc(C(F)(F)F)cc4)c3n2)CC1`, the inhibition in experiment [4] came to 33%.
